Format in all cases: cell-based
Data set [1] relates to Raji. Briefly: Antitumor-promoting activity assessed as TPA-induced EBV-early antigen activation in human Raji cells at 3.2 nmol after 48 hrs relative to TPA. Particulars: human gammaherpesvirus 4.
Data set [2] is described as follows: Cytotoxicity against human Raji cells assessed as cell viability at 3.2 nmol by trypan blue staining. Particulars: read-out: Activity.
The nature of data set [3]: Cytotoxicity against human Raji cells assessed as cell viability at 16 nmol by trypan blue staining. Particulars: read-out: Activity.
Data set [4] in a line: Cytotoxicity against human Raji cells assessed as cell viability at 32 nmol by trypan blue staining. Particulars: read-out: Activity.
Data set [5] has as its system Raji. Briefly: Antitumor-promoting activity assessed as TPA-induced EBV-early antigen activation in human Raji cells at 16 nmol after 48 hrs relative to TPA. The note with it: human gammaherpesvirus 4.
Data set [6] is described as follows: Cytotoxicity against human Raji cells assessed as cell viability at 0.32 nmol by trypan blue staining. The note with it: read-out: Activity.
Data set [7] deals with Raji. In words: Antitumor-promoting activity assessed as TPA-induced EBV-early antigen activation in human Raji cells at 0.32 nmol after 48 hrs relative to TPA. Particulars: human gammaherpesvirus 4.
For data set [8], the system named is Raji. In words: Antitumor-promoting activity assessed as TPA-induced EBV-early antigen activation in human Raji cells at 32 nmol after 48 hrs relative to TPA. The note with it: human gammaherpesvirus 4. Summed up:
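Raji cells (EBV genome-carrying lymphoblastoid, nonproducer) in RPMI 1640 with 10% FBS, 1×10⁶/mL, given 4 mM n-butyric acid plus 32 pmol TPA (20 ng/mL) and test compound; 37 °C, CO₂, 48 h. EA-positive cells scored by indirect immunofluorescence using NPC patient sera, ≥500 cells counted, three repeats. Expressed as % of butyric acid+TPA control (100%), mean ± S.D.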

Consider `O=C1c2c(O)cc(O)cc2O[C@H](c2ccc(O)cc2)[C@H]1c1c(O)cc(O)c2c(=O)cc(-c3ccc(O)c(O)c3)oc12` [MORELLOFLAVONE], for which the Activity turned out to be 72.6% in the data set with Raji [1], 40.1% in the data set with Raji [5] and 91.2% in the data set with Raji [7]. Also, in data set [2], the viability at 3.2 nmol was over 80%. In data set [3], the viability at 16 nmol was over 80%. Also, the viability at 32 nmol in data set [4] amounted to 70%. The viability at 0.32 nmol in data set [6] is over 80%.
Turning to `O=C1C[C@@H](c2ccc(O)cc2)Oc2c1c(O)cc(O)c2[C@H]1C(=O)c2c(O)cc(O)cc2O[C@@H]1c1ccc(O)cc1`, the Activity with Raji [8] worked out at 19.4%; in the data set with Raji [1] it was 82.9%; in the data set with Raji [5], 48.2%; in the data set on Raji [7] it was 100%. Also, the viability at 3.2 nmol in data set [2] was over 80%. Moreover, the viability at 16 nmol in data set [3] was over 80%. In data set [4], the viability at 32 nmol was determined as 70%. In addition, the viability at 0.32 nmol in data set [6] is over 80%.
For the compound `O=C1c2c(O)cc(O)cc2O[C@H](c2ccc(O)cc2)[C@H]1c1c(O)cc(O)c2c1O[C@H](c1ccc(O)c(O)c1)[C@@H](O)C2=O`, the Activity in the data set with Raji [8] stood at 28.7%; with Raji [1] it was 90.3%; in the data set with Raji [5] it was 63.9%; in the data set on Raji [7], 100%. Further, the viability at 3.2 nmol in data set [2] was over 80%. Further, the viability at 16 nmol in data set [3] was over 80%. The viability at 32 nmol in data set [4] worked out at 70%. Besides, the viability at 0.32 nmol in data set [6] was over 80%.
For the compound `O=C1c2c(O)cc(O)cc2O[C@@H](c2ccc(O)cc2)[C@@H]1c1c(O)cc(O)c2c(=O)c(O)c(-c3ccc(O)c(O)c3)oc12` [PANCIBIFLAVONOL], the Activity in the data set with Raji [8] was 22.1%; in the data set with Raji [1], 75%; in the data set with Raji [5], 50.2%; in the data set on Raji [7], 94.4%. For the same compound, the viability at 3.2 nmol in data set [2] was over 80%. For the same compound, the viability at 16 nmol in data set [3] is over 80%. In addition, the viability at 32 nmol in data set [4] was 70%. In data set [6], the viability at 0.32 nmol is over 80%.
Take `O=C1c2c(O)cc(O)cc2O[C@H](c2ccc(O)cc2)[C@H]1c1c(O)cc(O)c2c1O[C@H](c1ccc(O)cc1)[C@@H](O)C2=O`: the Activity in the data set on Raji [8] was 25.3%; in the data set with Raji [1] it was 88.2%; in the data set on Raji [5], 61%; in the data set with Raji [7], 95.7%. For the same compound, the viability at 3.2 nmol in data set [2] was over 80%. Further, the viability at 16 nmol in data set [3] is over 80%. Besides, the viability at 32 nmol in data set [4] turned out to be 70%. Moreover, the viability at 0.32 nmol in data set [6] is over 80%.
Take `O=C1c2c(O)cc(O)cc2O[C@@H](c2ccc(O)cc2)[C@@H]1c1c(O)cc(O)c2c(=O)c(O)c(-c3ccc(O)cc3)oc12` [GARCINIANIN]: the Activity came to 69.2% with Raji [1], 31.4% in the data set on Raji [5] and 89.4% in the data set with Raji [7]. In addition, the viability at 3.2 nmol in data set [2] is over 80%. Further, in data set [3], the viability at 16 nmol was over 80%. In addition, the viability at 32 nmol in data set [4] was 70%. For the same compound, the viability at 0.32 nmol in data set [6] was over 80%.
As for `O=C1C[C@@H](c2ccc(O)c(O)c2)Oc2c1c(O)cc(O)c2[C@H]1C(=O)c2c(O)cc(O)cc2O[C@@H]1c1ccc(O)cc1`, the figures for the Activity in the data set on Raji [1], with Raji [5] and in the data set on Raji [7] were 71.3%, 42.5% and 90.6%, respectively. The viability at 3.2 nmol in data set [2] is over 80%. Besides, in data set [3], the viability at 16 nmol is over 80%. For the same compound, the viability at 32 nmol in data set [4] was 70%. In addition, in data set [6], the viability at 0.32 nmol was over 80%.
